Test results taken from ChEMBL document CHEMBL5674889, “Enhanced JunD/RSK3 signalling due to loss of BRD4/FOXD3/miR-548d-3p axis determines BET inhibition resistance” (2020).
The source made the active and inactive calls.

Experiments:
MDA-MB-231 [1] = test: Antiproliferative activity in human RPS6KA2-knockdown MDA-MB-231 cells assessed as cell viability at 1 uM for 48 hrs by CellTiter-Glo luminescent cell viability assay; format: functional, cell-based
Summary of the method: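 CellTiter-Glo viability: stable overexpressing or shRNA clones (puromycin 1.0 μg/ml selection) seeded 3000 cells/well, adhered overnight, then exposed to 1 μM for 48 h. Luminescence is background-subtracted and normalised to DMSO-treated control. Triplicates, mean ± SD, one-way ANOVA. MDA-MB-231 cells are kept in DMEM and BT549 in RPMI-1640, each with 10% FBS.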

BT-549 [2] = test: Antiproliferative activity in human FOXD3-knockdown BT-549 cells co-silenced with shRNA of RPS6KA2 assessed as cell growth at 1 uM by CCK-8 assay; format: functional, cell-based
MDA-MB-231 [3] = test: Induction of apoptosis in human MDA-MB-231 cells assessed as caspase-3 cleavage in the presence of osimertinib at 1 uM by Western blotting analysis; format: functional, cell-based
HEK-293T = test: Effect on induction of RPS6KA2 transcription in human HEK293T cells transfected with RPS6KA2 assessed as luciferase activity at 1 uM for 6 hrs by Luciferase reporter assay; format: functional, cell-based
Summary of the method: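 HEK293T were transfected with wild-type or mutant RPS6KA2 enhancer luciferase construct, ± JUND co-transfection (FuGene 6, 24 h). Cells then treated with DMSO or JQ1 1 μM for 6 h. Dual-luciferase activity expressed as fold over vector control; three experiments in triplicate.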

BT-549 [4] = test: Effect on human BT-549 cells assessed as RPS6KA2 mRNA expression in the presence of miR-548d-3p at 1 uM by RT-PCR analysis; format: functional, cell-based
MDA-MB-231 [5] = test: Antiproliferative activity in human FOXD3-knockdown MDA-MB-231 cells co-silenced with shRNA of JUND assessed as cell growth at 1 uM by CCK-8 assay; format: functional, cell-based
MDA-MB-231 [6] = test: Induction of apoptosis in human MDA-MB-231 cells expressing vector control assessed as early apoptotic cells at 1 uM by Annexin V-FITC flow cytometric analysis (reference value: 4.02%); format: functional
Summary of the method: (§1)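 Stable clones (vector, RSK3-overexpressing or RPS6KA2-knockdown) treated ± JQ1 1 μM. Cells washed twice in PBS, resuspended at 1 × 10^6 cells/ml in binding buffer, stained with Annexin V-FITC and propidium iodide for 10 min at room temperature in the dark, then read by flow cytometry. Three independent experiments; one-way ANOVA.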

BT-549 [7] = test: Antiproliferative activity in human JUND-knockdown BT-549 cells assessed as stronger tumor sphere formation at 1 uM by tumor sphere assay; format: functional, cell-based
BT-549 [8] = test: Effect on human BT-549 cells assessed as RSK3 […] expression at 1 uM for 24 hrs by Western blot analysis; format: functional, cell-based
BT-549 [9] = test: Antiproliferative activity in human BT-549 cells assessed as cell growth for 48 hrs in the presence of osimertinib at 1 uM by CCK-8 assay; format: functional, cell-based
Summary of the method: (§2)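 Cells seeded 3000/well, adhered overnight, treated with JQ1 (1 μM) with or without osimertinib (1 μM) for 48 h; growth by CCK-8 kit, normalized to DMSO-treated control; triplicates, mean ± SD, one-way ANOVA.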

BT-549 [10] = test: Effect on induction of RPS6KA2 transcription in human BT-549 cells assessed as JunD protein expression at 1 uM for 24 hrs by Western blot analysis; format: functional, cell-based
MDA-MB-231 [11] = test: Induction of apoptosis in human MDA-MB-231 cells expressing vector control assessed as necrotic cells at 1 uM by Annexin V-FITC flow cytometric analysis (reference value: 1.67%); format: functional; summary of the method: as §1
MDA-MB-231 [12] = test: Antiproliferative activity in human MDA-MB-231 cells assessed as cell growth in the presence of EAI045 at 1 uM by CellTiter-Glo luminescent cell viability assay; format: functional, cell-based
Summary of the method: (§3)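 BLBC cells seeded at 3000/well, adhered overnight, then exposed to JQ1 (1 μM) with or without an EGFR inhibitor (1 μM) for 48 h; control and RPS6KA2-shRNA clones tested. Viability by CellTiter-Glo luminescence, background-subtracted and normalized to DMSO-treated control; triplicates, mean ± SD, one-way ANOVA against JQ1 alone.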

MDA-MB-231 [13] = test: Antiproliferative activity in human MDA-MB-231 cells assessed as cell growth in the presence of AZ5104 at 1 uM by CellTiter-Glo luminescent cell viability assay; format: functional, cell-based; summary of the method: as §3
BT-549 [14] = test: Antiproliferative activity in human JUND-knockdown BT-549 cells assessed as cell viability at 1 uM by CellTiter-Glo luminescent cell viability assay; format: functional, cell-based
Summary of the method: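 Stable JUND-knockdown (shRNA, puromycin 1.0 μg/ml selection) or JUND-overexpressing clones and vector controls, seeded 3000 cells/well and adhered overnight, then given DMSO or JQ1 (1 μM) for 48 h. Read-out CellTiter-Glo luminescence normalized to DMSO control; triplicates, mean ± SD, one-way ANOVA.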

BT-549 [15] = test: Antiproliferative activity in human BT-549 cells assessed as cell growth in the presence of lapatinib at 1 uM by CellTiter-Glo luminescent cell viability assay; format: functional, cell-based; summary of the method: as §3
MDA-MB-231 [16] = test: Effect on human RPS6KA2 knockdown MDA-MB-231 cells assessed as RSK3 protein expression at 1 uM for 24 hrs by Western blot analysis; format: functional, cell-based
MDA-MB-231 [17] = test: Antiproliferative activity in human MDA-MB-231 cells assessed as cell growth in the presence of miR-548d-3p at 1 uM by CCK-8 assay; format: functional, cell-based
Summary of the method: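 BLBC cells transfected with miR-548d-3p mimic or inhibitor, with or without JQ1; growth read by CCK-8 assay relative to DMSO-treated control, seeded at 3000/well. Triplicates, mean ± SD, one-way ANOVA.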

BT-549 [18] = test: Antiproliferative activity in human JunD-overexpressing BT-549 cells assessed as cell growth in the presence of osimertinib at 1 uM by CCK-8 assay; format: functional, cell-based
BT-549 [19] = test: Effect on human BT-549 cells assessed as miR-548d-5p expression at 1 uM by real-time PCR analysis; format: functional, cell-based
MDA-MB-231 [20] = test: Induction of apoptosis in human MDA-MB-231 cells at 1 uM by FACS assay; format: functional, cell-based; summary of the method: as §1
MDA-MB-231 [21] = test: Effect on human RPS6KA2-knockdown MDA-MB-231 cells assessed as inhibition tumor sphere formation at 1 uM by Tumor sphere assay; format: functional, cell-based
BT-549 [22] = test: Antiproliferative activity in human BT-549 cells assessed as cell growth in the presence of erlotinib at 1 uM by CellTiter-Glo luminescent cell viability assay; format: functional, cell-based; summary of the method: as §3
BT-549 [23] = test: Antiproliferative activity in human RPS6KA2 expressed in JUND knock-down BT-549 cells assessed as inhibition of cell growth at 1 uM by CCK-8 assay; format: functional, cell-based
BT-549 [24] = test: Effect of human RSK3-overexpressing BT-549 cells assessed as suppression of tumour sphere formation at 1 uM by Tumour sphere assay; format: functional, cell-based
MDA-MB-231 [25] = test: Antiproliferative activity in human MDA-MB-231 cells assessed as inhibited cell growth in the presence of osimertinib at 1 uM for 48 hrs by CCK-8 assay; format: functional, cell-based; summary of the method: as §2

Measured: Activity

Cc1sc2c(c1C)C(c1ccc(Cl)cc1)=N[C@@H](CC(=O)OC(C)(C)C)c1nnc(C)n1-2
1.54%: MDA-MB-231 [11]
16.3%: MDA-MB-231 [6]
active: all other assays above
